Data on twelve compounds can be found in ChEMBL document CHEMBL4425134, “Analogs of the ATP-Sensitive Potassium (KATP) Channel Opener Cromakalim with in Vivo Ocular Hypotensive Activity” (J Med Chem, 2016).

For data set [1], the system named is Mus musculus. The experiment in a line: Antiglaucoma activity in normotensive C57BL/6 mouse assessed as reduction in intraocular pressure at 5 mM compound solution in PBS administered topically once daily as bolus dose to one eye for 6 days measured up to 23 hrs post daily administration by tonometer. It is filed as functional. In short, it runs like this: (§1)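 Mice received a 5 mM solution in PBS as a 5 µl topical bolus to one eye once daily for 6 days, with PBS to the contralateral eye. IOP was read by rebound tonometer in conscious mice at 1, 4 and 23 h post-dose and averaged. Values are expressed as treated minus control eye. Readings continued after treatment stopped. n=10 (days 1–9), n=6 (days 10–12).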

Data set [2] is described as follows: Stability of compound in D2O solution. The format is physicochemical.
Data set [3] can be described thus: Solubility in water at 10 mg/ml. Particulars: buffer. It is filed as physicochemical.
For data set [4], the system named is Mus musculus. Description: Antiglaucoma activity in normotensive C57BL/6 mouse assessed as reduction in intraocular pressure at 2.5 mM compound solution in PBS administered topically once daily as bolus dose to contralateral eye for 7 days measured up to 23 hrs post daily administration by tonometer. It is filed as functional. An outline of the steps: (§2)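 C57BL/6 retired breeders (>7 months old) received a 5 µl bolus of 2.5 mM solution in PBS topically to one eye once daily for 7 consecutive days, with PBS to the contralateral eye. IOP was measured in conscious, non-anesthetized mice by hand-held rebound tonometer at 1, 4 and 23 h after dosing. Daily IOP is the mean of the three readings, expressed as treated minus vehicle eye (mm Hg). n=10 (days 1–10), n=6 after.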

Data set [5] is described as follows: Toxicity in normotensive C57BL/6 mouse assessed as effect on cell number in aqueous humor outflow pathway at 5 mM administered topically as solution in mixture of DMSO, cremophor EL and PBS once daily as bolus dose to contralateral eye for 5 days by hematoxylin and eosin staining based transmission electron microscopic analysis. It is filed as organism-based. Particulars: in vivo, topical_or_ocular, 120 h, 5000 µM.

For data set [6], the system named is Mus musculus. The experiment in a line: Antiglaucoma activity in normotensive C57BL/6 mouse assessed as reduction in intraocular pressure at 5 mM administered topically as solution in mixture of DMSO, cremophor EL and PBS once daily as bolus dose to contralateral eye for 5 days pretreated with 5 mM dexcromakalim for 6 days by tonometer. It is filed as functional. In short, it runs like this:
(§3)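 Following baseline IOP, C57BL/6 mice were dosed topically once daily with a 5 µl bolus to one eye. Dexromakalim was given for 6 days, then levromakalim for 5 days. Each was made as a 100 mM DMSO stock diluted to 5 mM with 10% cremophor EL in PBS. IOP was read by rebound tonometer versus the vehicle-treated contralateral eye.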

A short description of data set [7]: Toxicity in normotensive C57BL/6 mouse assessed as effect on cell structure in aqueous humor outflow pathway at 5 mM administered topically as solution in mixture of DMSO, cremophor EL and PBS once daily as bolus dose to contralateral eye for 5 days by hematoxylin and eosin staining based transmission electron microscopic analysis. The format is organism-based. Particulars: in vivo, topical_or_ocular, 120 h, 5000 µM.

In data set [8] the test system is Mus musculus. Description: Antiglaucoma activity in normotensive C57BL/6 mouse assessed as reduction in intraocular pressure at 5 mM administered topically as solution in mixture of DMSO, cremophor EL and PBS once daily as bolus dose to one eye for 6 days followed by 5 mM levcromakalim treatment for 5 days by tonometer. The format is functional. In short, it runs like this:
as §3

A short description of data set [9]: Toxicity in normotensive C57BL/6 mouse assessed as effect on cell structure in aqueous humor outflow pathway at 5 mM administered topically as solution in mixture of DMSO, cremophor EL and PBS once daily as bolus dose to one eye for 6 days by hematoxylin and eosin staining based transmission electron microscopic analysis. It is filed as organism-based. Particulars: in vivo, topical_or_ocular, 144 h, 5000 µM.

A short description of data set [10]: Toxicity in normotensive C57BL/6 mouse assessed as effect on cell number in aqueous humor outflow pathway at 5 mM administered topically as solution in mixture of DMSO, cremophor EL and PBS once daily as bolus dose to one eye for 6 days by hematoxylin and eosin staining based transmission electron microscopic analysis. It is filed as organism-based. Particulars: in vivo, topical_or_ocular, 144 h, 5000 µM.

Data set [11] is described as follows: Toxicity in normotensive C57BL/6 mouse assessed as effect on cell number in aqueous humor outflow pathway at 5 mM administered topically as solution in PBS once daily as bolus dose to contralateral eye for 5 days by hematoxylin and eosin staining based transmission electron microscopic analysis. The format is organism-based. Particulars: in vivo, topical_or_ocular, 120 h, 5000 µM.

Data set [12] in a line: Toxicity in normotensive C57BL/6 mouse assessed as effect on cell structure in aqueous humor outflow pathway at 5 mM administered topically as solution in PBS once daily as bolus dose to contralateral eye for 5 days by hematoxylin and eosin staining based transmission electron microscopic analysis. The format is organism-based. Particulars: in vivo, topical_or_ocular, 120 h, 5000 µM.

Data set [13] concerns Mus musculus. Description: Antiglaucoma activity in normotensive C57BL/6 mouse assessed as reduction in intraocular pressure at 5 mM administered topically as solution in PBS once daily as bolus dose to contralateral eye for 5 days followed by 5 mM sodium (3S,4R)-6-cyano-2,2-dimethyl-4-(2-oxopyrrolidin-1-yl)chroman-3-yl phosphate treatment for 5 days by tonometer. It is filed as functional. In short, it runs like this: (§4)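 C57BL/6 mice received sequential once-daily topical 5 µl boluses of 5 mM enantiomers dissolved in PBS to one eye, with vehicle to the contralateral eye. IOP was read by rebound tonometer in conscious mice at 1, 4 and 23 h post-dose, averaged, and expressed relative to the vehicle eye. n=10.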

Data set [14] concerns Mus musculus. The experiment in a line: Antiglaucoma activity in normotensive C57BL/6 mouse assessed as reduction in intraocular pressure at 2.5 mM compound solution in PBS administered topically once daily as bolus dose to contralateral eye for 7 days measured up to 48 hrs after cessation of drug treatment by tonometer. It is filed as functional, organism-based. An outline of the steps:
as §2

Data set [15] is described as follows: Prodrug activation in buffer containing ZnCl2, MgCl2 and sodium glycine assessed as alkaline phosphatase (unknown origin)-mediated levcromakalim formation. Particulars: human.
Data set [16] can be described thus: Toxicity in normotensive C57BL/6 mouse assessed as alteration in morphology of aqueous humor outflow pathway at 2.5 mM compound solution in PBS administered topically once daily as bolus dose to contralateral eye for 7 days by hematoxylin and eosin staining based transmission electron microscopic analysis. Particulars: in vivo, topical_or_ocular, 168 h, 2500 µM. It is filed as organism-based. In short, it runs like this:
(§5)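 After once-daily topical dosing of C57BL/6 mice with 2.5 mM in PBS (5 µl), some animals were sacrificed. Aqueous outflow pathway tissues (trabecular meshwork, Schlemm's canal) were examined by hematoxylin and eosin stained sections and by transmission electron microscopy. Cell structure and number were compared with vehicle-treated eyes.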

Data set [17] is described as follows: Toxicity in normotensive C57BL/6 mouse assessed as effect on cell structure in aqueous humor outflow pathway at 2.5 mM compound solution in PBS administered topically once daily as bolus dose to contralateral eye for 7 days by hematoxylin and eosin staining based transmission electron microscopic analysis. It is filed as organism-based. Particulars: in vivo, topical_or_ocular, 168 h, 2500 µM. In short, it runs like this: as §5

Data set [18] in a line: Toxicity in normotensive C57BL/6 mouse assessed as effect on cell number in aqueous humor outflow pathway at 2.5 mM compound solution in PBS administered topically once daily as bolus dose to contralateral eye for 7 days by hematoxylin and eosin staining based transmission electron microscopic analysis. The format is organism-based. Particulars: in vivo, topical_or_ocular, 168 h, 2500 µM. In short, it runs like this:
as §5

For data set [19], the system named is Mus musculus. Description: Antiglaucoma activity in normotensive C57BL/6 mouse assessed as reduction in intraocular pressure at 5 mM administered topically as solution in PBS once daily as bolus dose to contralateral eye for 5 days pretreated with 5 mM sodium (3R,4S)-6-cyano-2,2-dimethyl-4-(2-oxopyrrolidin-1-yl)chroman-3-yl phosphate for 5 days by tonometer. The format is functional. In short, it runs like this:
as §4

Data set [20] relates to Oryctolagus cuniculus. The experiment in a line: Antiglaucoma activity in normotensive Dutch-belted pigmented rabbit assessed as reduction in intraocular pressure at 5 mM administered topically as solution in PBS once daily as bolus dose to contralateral eye for 4 days pretreated with 2.5 mM compound for 4 days measured up to 23 hrs post daily administration by tonometer. It is filed as functional. An outline of the steps: (§6)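 In normotensive Dutch-belted pigmented rabbits, a PBS solution was applied topically as a 50 µL bolus to one eye once daily: 2.5 mM for 4 days, then 5 mM for 4 days. IOP was measured at 1, 4 and 23 h after each dose and averaged. Values are the absolute difference between treated and control eyes (mmHg).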

For data set [21], the system named is Oryctolagus cuniculus. The experiment in a line: Antiglaucoma activity in normotensive Dutch-belted pigmented rabbit assessed as reduction in intraocular pressure at 2.5 mM administered topically as solution in PBS once daily as bolus dose to contralateral eye for 4 days followed by 5 mM compound treatment for 4 days measured up to 23 hrs post daily administration by tonometer. The format is functional. In short, it runs like this: as §6

In data set [22] the test system is Mus musculus. Description: Antiglaucoma activity in normotensive C57BL/6 mouse assessed as reduction in intraocular pressure at 5 mM compound solution in PBS administered topically once daily as bolus dose to one eye for 6 days measured up to 72 hrs post treatment by tonometer. It is filed as functional, organism-based. An outline of the steps: as §1
Data set [23] concerns Mus musculus. Description: Antiglaucoma activity in normotensive C57BL/6 mouse assessed as reduction in intraocular pressure at 5 mM administered topically as solution in mixture of DMSO, cremophor EL and PBS once daily as bolus dose to one eye for 5 days measured up to 23 hrs post daily administration by tonometer. It is filed as functional. In short, it runs like this: as §3

The nature of data set [24]: Stability in D2O solution assessed as compound decomposition after 1 week by 31P NMR analysis. The format is physicochemical. Particulars: 168 h.
A short description of data set [25]: Stability in D2O solution assessed as compound decomposition after 1 week by 1H NMR analysis. The format is physicochemical. Particulars: 168 h.

Active and inactive are the calls of the source. The calls are words filed in the database; no cut-off is given here.

Turning to `CC(C)C[C@H](NC(=O)CN)C(=O)OCO[C@H]1[C@H](N2CCCC2=O)c2cc(C#N)ccc2OC1(C)C`, in the data set on Mus musculus [1], the Activity worked out at 1.93 mmHg.

Regarding `CC1(C)Oc2ccc(C#N)cc2[C@@H](N2CCCC2=O)[C@@H]1OP(=O)([O-])[O-].[Na+].[Na+]` (racemic), in [2], the Stability is over 6 months. Moreover, in data set [3], the solubility result is “Soluble”. Moreover, the Activity in the data set on Mus musculus [4] stood at 2.5 mmHg.

For `CC1(C)Oc2ccc(C#N)cc2[C@@H](N2CCCC2=O)[C@@H]1O` [LEVCROMAKALIM], the Activity entry in data set [5] was “Non-Toxic”; in the data set with Mus musculus [6] it was 3.37 mmHg; in data set [7] it was “Non-Toxic”.

Turning to `CC(C)C[C@@H](NC(=O)CN)C(=O)O[C@H]1[C@H](N2CCCC2=O)c2cc(C#N)ccc2OC1(C)C`, the Activity in the data set with Mus musculus [1] stood at 1.57 mmHg.

For `CC1(C)Oc2ccc(C#N)cc2[C@H](N2CCCC2=O)[C@H]1O` [(-)-CROMAKALIM], the Activity in the data set on Mus musculus [8] is reported as 0.73 mmHg; in [9], “Non-Toxic”; in data set [10], “Non-Toxic”.

Regarding `CC1(C)Oc2ccc(C#N)cc2[C@H](N2CCCC2=O)[C@H]1OP(=O)([O-])[O-].[Na+].[Na+]`, the Activity result in data set [11] is reported as “Non-Toxic”; in data set [12] it was “Non-Toxic”; in the data set on Mus musculus [13], 0.14 mmHg.

Regarding `CC1(C)Oc2ccc(C#N)cc2[C@@H](N2CCCC2=O)[C@@H]1OP(=O)(O)O`, in the data set on Mus musculus [14], the result was inactive.

For the compound `CC(C)C[C@H](NC(=O)CN)C(=O)O[C@H]1[C@H](N2CCCC2=O)c2cc(C#N)ccc2OC1(C)C`, the Activity with Mus musculus [1] worked out at 2.45 mmHg.

Consider `CC1(C)Oc2ccc(C#N)cc2[C@@H](N2CCCC2=O)[C@@H]1OP(=O)([O-])[O-].[Na+].[Na+]`, for which, in [15], the Drug metabolism entry was “Metabolite_Detected”. The Activity result in data set [11] was “Non-Toxic”; in data set [12], “Non-Toxic”; in data set [16] it was “Non-Toxic”; in data set [17], “Non-Toxic”; in data set [18] it was “Non-Toxic”; with Mus musculus [4] it was 3.14 mmHg. Besides, the results for the Activity with Mus musculus [19], in the data set on Oryctolagus cuniculus [20] and with Oryctolagus cuniculus [21] were 3.82 mmHg, 2.26 mmHg and 2.02 mmHg, respectively.

As for `CC1(C)Oc2ccc(C(F)(F)F)cc2[C@@H](N2CCCC2=O)[C@@H]1OP(=O)([O-])[O-].[Na+].[Na+]`, the result in the data set on Mus musculus [22] was Active. The Activity with Mus musculus [1] worked out at 3.91 mmHg; in the data set with Oryctolagus cuniculus [20] it was 1.6 mmHg; in the data set on Oryctolagus cuniculus [21], 1.06 mmHg.

As to `CC1(C)Oc2ccc(C#N)cc2[C@@H](N2CCCC2=O)[C@@H]1O` (racemic) [LEVCROMAKALIM], the Activity with Mus musculus [23] is listed as 3.19 mmHg.

As for `CC1(C)Oc2ccc(C#N)cc2[C@@H](N2CCCC2=O)[C@@H]1OCOP(=O)([O-])[O-].[Na+].[Na+]` (racemic), the Stability entry in data set [24] and in data set [25] was “Stable” in each case. In addition, in the data set with Mus musculus [4], the Activity came out at 1.81 mmHg.
